An excerpt weighted towards active compounds, which were near 8.9% of everything screened.
Dynein cargo inh – dynein cargo transport inhibition. 3617.4 mouse cells, GR-EGFP nuclear translocation imaging; test concentration mostly 20 µM; stimulated with dexamethasone, 1 µM; active compounds read low. z-score, hits read low. 220,000 compounds, 0.47% hits. AID 1381;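 active = plate z-score of nuclear minus cytoplasmic receptor signal below a set negative limit, without overly bright fluorescence or cell loss, cut at about -3.5 in these data, passing the limit was not always enough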;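 note: z-score of nuclear minus cytoplasmic ring GR-EGFP intensity difference per well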
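Buffer or medium: tet-free, stripped-serum medium; reagent: dexamethasone at 1.0 µM final, 30 min; incubation: 48 h induction, 1 h compound, 30 min dex at 37 °C; measured by: formaldehyde fixation, Hoechst nuclear stain, 10x automated fluorescence imaging; read-out: nuclear-to-cytoplasmic GR-EGFP distribution per well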
b-catenin transl – modulators of beta-catenin nuclear translocation | nuclear translocation activity, % at 5 µM | 190,000 compounds, 0.3% hits | HeLa beta-catenin nuclear translocation, immunofluorescence imaging;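 active = nuclear translocation activity above 50% at 5 µM, with a well cell count of 50 or more; inconclusive = wells under 50 cells across six images, flagged as toxic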;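 note: per-cell ratio of nuclear to cytoplasmic median beta-catenin stain intensity; plate controls were DMSO negative control for no effect and GSK-3 inhibitor IX positive control for full effect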
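Assay system: human HeLa cells, native beta-catenin; doses: 5 µM primary, 0.02–20 µM confirmation; incubation: compound treatment 24 h, 37°C, 5% CO2; technique: fluorescence imaging of beta-catenin antibody stain plus DAPI; measure: % activation, nuclear-to-cytoplasmic median beta-catenin signal ratio per cell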
HSV replic up – increases HSV replication in cells | AID 1956 | HSV replication augmentation in cells, fold increase | 220,000 compounds, 0.005% hits | maximum fold increase; in the data active = maximum fold increase above about 1.5; inconclusive = no clear call, values can overlap the other calls; tested in PC3 cells
MT stabilizer – microtubule stabilization, imaging screen. HeLa tubulin immunostaining HCS, 24 h; share of cells brighter than vehicle mean+2SD. % tubulin-high responders, % at 10 µM. 200,000 compounds, 0.83% hits. AID 2205;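 active = plate Z-score above 3 for both tubulin-high and condensed-nucleus cell shares, with cell loss under 80%, at 10 µM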;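 note: anti alpha tubulin signal scored within the nucleus-defined area of each cell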
L major viab – Leishmania major promastigote growth inhibition; Leishmania major promastigotes, resazurin fluorescence viability; inhibition, % at 10 µM; 200,000 compounds, 9% hits; AID 1063; in the data active = inhibition above about 50%;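 note: promastigotes grown with compound for 44 hours at 28 °C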
An asterisk follows results filed as active; i = inactive; ? = inconclusive; nt = no result shown.

SMILES	Dynein cargo inh	b-catenin transl	HSV replic up	MT stabilizer	L major viab
COc1ccc(/C=C/C(=O)c2ccc3c(c2)OCCO3)cc1[N+](=O)[O-]	-1	-2	i	2	44
O=C1NC(c2ccc(Cl)cc2)Nc2ccccc21 (centres undefined)	3.7	1	i	22*	-4
CC1CC(=O)N(c2ccc(NCc3ccccc3Cl)c([N+](=O)[O-])c2)C1=O (centres undefined)	-0.96	-2	i	3	68*
O=C(NNC(=O)c1ccc([N+](=O)[O-])o1)c1ccccc1	-0.53	3	i	2	98*
N#CC1=C(N)Oc2ccc3ccccc3c2C1c1cccnc1 (centres undefined)	1.8	-2	i	16*	88*
CC(NCc1ccc(N(C)C)cc1)C1CC2CCC1C2 (centres undefined)	-0.58	nt	i	1	98*
CCCOc1ccccc1N/C(=N/c1nc(C)cc(C)n1)NC(=O)COc1ccc(OC)cc1	0.57	nt	i	2	97*
CC(=O)Nc1ccccc1NC(=O)CC(C)(C)C	0.55	1	i	3	-3
Cc1nn(CC(=O)Nc2ccc3c(c2)nc(CCN2CCCCC2)n3C)c(=O)c2ccccc12	0.076	1	i	2	3
CC(=O)N/C(=C/c1ccccc1)C(=O)N1CCCCC1	1.1	-1	i	4	24
Cc1nnc2ccc(-c3cccc(NS(C)(=O)=O)c3)nn12	0.71	-2	i	3	2
Cc1cccc2c1NC(=O)/C2=C\C(=O)c1cccs1	0.19	-3	i	2	100*
COC(=O)C1=C(C)Nc2sc(C(N)=O)c(N)c2C1c1ccncc1 (centres undefined)	0.071	nt	i	4	-2
CC(C)n1c(SCC(N)=O)nc2c1c(=O)n(C)c(=O)n2C	-0.84	-6	i	3	-4
O=C(Oc1cccc2cccnc12)c1cccc(N2C(=O)C3C4CCC(C4)C3C2=O)c1 (centres undefined)	0.54	-1	i	4	97*
O=C1c2ccccc2C(=O)N1CCSc1nnc(-c2ccco2)n1Cc1ccccc1	-0.68	0	i	1	1
Cc1ccn2cc(CSc3ccccc3)nc2c1	0.96	0	i	1	71*
Cc1cc(=O)oc2cc(OCC3CC(c4ccc(Br)cc4)=NO3)ccc12 (centres undefined)	0.26	0	i	20*	-3
Cc1cccc(C)c1Nc1c(-c2ccccn2)nc2ccccn12	-0.44	-4	i	4	100*
COc1ccc(OC)c(NC(=S)N(CCc2c(C)[nH]c3ccccc23)Cc2cccs2)c1	-0.68	1	nt	2	26
Cc1cccc2c3c([nH]c12)C(=O)CC(C)(C)S3	-0.22	-2	i	2	-2
CCc1c(C)nc(SCC(=O)N2CCN(c3ccccc3OC)CC2)[nH]c1=O	-0.76	0	i	3	-9
COc1ccc2cc(C(c3nnnn3C3CCCCC3)N3CCCCCC3)c3nnnn3c2c1 (centres undefined)	0.54	nt	nt	2	21
O=[N+]([O-])c1ccccc1/C=N/N1CCN(c2ccncc2S(=O)(=O)N2CCCCC2)CC1	-0.88	-3	i	3	99*
C/C(=N\NC(=O)C1CC1)c1ccc(Cl)c(Cl)c1	0.37	nt	i	4	14
SMILES	Dynein cargo inh	b-catenin transl	HSV replic up	MT stabilizer	L major viab
CC1(C)c2ssc(=S)c2-c2ccccc2N1C(=O)c1ccco1	-1.3	-2	i	8	5
COC(=O)c1sc2ccccc2c1-n1cccc1C(=O)C(=O)Nc1ccc(Cl)cc1	-0.4	nt	i	40*	3
Cc1ccc(Cn2ccc(NC(=O)c3cc(-c4ccc(Cl)cc4)on3)n2)cc1	-0.9	-1	i	5	57*
Cc1cccc(C(=O)N2CCC(Cc3ccccc3)CC2)c1[N+](=O)[O-]	-0.097	0	i	2	53*
O=C(COc1ccccc1[N+](=O)[O-])N1CCC(Cc2ccccc2)CC1	0.29	1	i	2	8
CC1CCC(C(C)C)C(OC(=O)C[n+]2cc(-c3ccc(Cl)cc3)n3c2CCCCC3)C1 (centres undefined)	-1.8	-1	i	6	100*
CCOC(=O)C1(Cc2ccccc2)CCCN(C2CCCC2)C1 (centres undefined)	-0.59	-1	i	2	76*
COC(=O)c1cc(=O)n(Cc2ccc3c(c2)OCO3)c(=Nc2ccccc2)s1	-3.5*	3	i	5	82*
CNc1nc(N/N=C/c2cc3c(cc2[N+](=O)[O-])OCO3)nc(Nc2ccccc2)n1	-0.53	1	i	6	65*
CCc1ccc(S(=O)(=O)/N=C2\C=CC(=O)c3ccccc32)cc1	-1.9	1	i	1	93*
CCN(CC)C(=O)c1[nH]cnc1C(=O)N[C@@H](CC(C)C)C(=O)OC(C)(C)C	0.55	-1	i	1	-5

Screens as filed in PubChem BioAssay.
